According to ChEMBL document CHEMBL3046951, “Volatile constituents from the leaves of Callicarpa japonica Thunb. and their antibacterial activities” (2004):

Legend:
Format in all cases: functional
Bacillus cereus [1] = experiment: Antimicrobial activity against Bacillus cereus ATCC 11778 assessed as growth inhibition rate at 5.8 mg/l after 72 hr by spectrophotometry; conditions: ATCC 11778, 72 h, read-out: GI
How it was run: (§1)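 Pure volatile compounds (purity >95%; one at 90%) were tested against B. cereus ATCC 11778. The strain was grown at 30 °C in nutrient broth for 24 h, then subcultured for 18 h. Optical density was read in a Bioscreen C every 24 h for 72 h, with 10% Tween 80 as the control.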

Escherichia coli [2] = experiment: Antimicrobial activity against Escherichia coli O157:H7 ATCC 43894 assessed as growth inhibition rate at 5.8 mg/l after 72 hr by spectrophotometry; conditions: O157:H7 ATCC 43894, 72 h, read-out: GI
Vibrio parahaemolyticus [3] = experiment: Antimicrobial activity against Vibrio parahaemolyticus ATCC 33844 assessed as growth inhibition rate at 5.8 mg/l after 72 hr by spectrophotometry; conditions: ATCC 33844, 72 h, read-out: GI
Staphylococcus aureus [4] = experiment: Antimicrobial activity against Staphylococcus aureus ATCC 25923 assessed as growth inhibition rate at 5.8 mg/l after 72 hr by spectrophotometry; conditions: ATCC 25923, 72 h, read-out: GI
Salmonella typhimurium [5] = experiment: Antimicrobial activity against Salmonella enterica subsp. enterica serovar Typhimurium ATCC 14028 assessed as growth inhibition rate at 5.8 mg/l after 72 hr by spectrophotometry; conditions: ATCC 14028, 72 h, read-out: GI
Listeria monocytogenes [6] = experiment: Antimicrobial activity against Listeria monocytogenes ATCC 19111 assessed as growth inhibition rate at 5.8 mg/l after 72 hr by spectrophotometry; conditions: ATCC 19111, 72 h, read-out: GI
How it was run: (§2)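 L. monocytogenes was grown at 30 °C in tryptic soy broth, subcultured for 18 h, and exposed to pure volatile compounds (>95% purity). Growth was followed by Bioscreen C optical density every 24 h for 72 h against a 10% Tween 80 control.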

Salmonella typhimurium [7] = experiment: Antimicrobial activity against Salmonella enterica subsp. enterica serovar Typhimurium ATCC 14028 assessed as growth inhibition rate at 4.44 mg/l after 72 hr by spectrophotometry; conditions: ATCC 14028, 72 h, read-out: GI
How it was run: (§3)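 Salmonella Typhimurium ATCC 14028 grown in nutrient broth at 30 °C, precultured 24 h, then subcultured 1:100 for 18 h before testing. Single volatile compounds (>95% pure) were added. OD was read every 24 h over 72 h in a Bioscreen C, with 10% Tween 80 as the comparison control.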

Vibrio parahaemolyticus [8] = experiment: Antimicrobial activity against Vibrio parahaemolyticus ATCC 33844 assessed as growth inhibition rate at 4.44 mg/l after 72 hr by spectrophotometry; conditions: ATCC 33844, 72 h, read-out: GI
Escherichia coli [9] = experiment: Antimicrobial activity against Escherichia coli O157:H7 ATCC 43894 assessed as growth inhibition rate at 4.44 mg/l after 72 hr by spectrophotometry; conditions: O157:H7 ATCC 43894, 72 h, read-out: GI
Staphylococcus aureus [10] = experiment: Antimicrobial activity against Staphylococcus aureus ATCC 25923 assessed as growth inhibition rate at 4.44 mg/l after 72 hr by spectrophotometry; conditions: ATCC 25923, 72 h, read-out: GI
Listeria monocytogenes [11] = experiment: Antimicrobial activity against Listeria monocytogenes ATCC 19111 assessed as growth inhibition rate at 4.44 mg/l after 72 hr by spectrophotometry; conditions: ATCC 19111, 72 h, read-out: GI; how it was run: as §2
Bacillus cereus [12] = experiment: Antimicrobial activity against Bacillus cereus ATCC 11778 assessed as growth inhibition rate at 4.44 mg/l after 72 hr by spectrophotometry; conditions: ATCC 11778, 72 h, read-out: GI; how it was run: as §1
Escherichia coli [13] = experiment: Antimicrobial activity against Escherichia coli O157:H7 ATCC 43894 assessed as growth inhibition rate at 1.72 mg/l after 72 hr by spectrophotometry; conditions: O157:H7 ATCC 43894, 72 h, read-out: GI
Staphylococcus aureus [14] = experiment: Antimicrobial activity against Staphylococcus aureus ATCC 25923 assessed as growth inhibition rate at 1.72 mg/l after 72 hr by spectrophotometry; conditions: ATCC 25923, 72 h, read-out: GI
Salmonella typhimurium [15] = experiment: Antimicrobial activity against Salmonella enterica subsp. enterica serovar Typhimurium ATCC 14028 assessed as growth inhibition rate at 1.72 mg/l after 72 hr by spectrophotometry; conditions: ATCC 14028, 72 h, read-out: GI; how it was run: as §3
Listeria monocytogenes [16] = experiment: Antimicrobial activity against Listeria monocytogenes ATCC 19111 assessed as growth inhibition rate at 1.72 mg/l after 72 hr by spectrophotometry; conditions: ATCC 19111, 72 h, read-out: GI; how it was run: as §2
Vibrio parahaemolyticus [17] = experiment: Antimicrobial activity against Vibrio parahaemolyticus ATCC 33844 assessed as growth inhibition rate at 1.72 mg/l after 72 hr by spectrophotometry; conditions: ATCC 33844, 72 h, read-out: GI
Bacillus cereus [18] = experiment: Antimicrobial activity against Bacillus cereus ATCC 11778 assessed as growth inhibition rate at 1.72 mg/l after 72 hr by spectrophotometry; conditions: ATCC 11778, 72 h, read-out: GI; how it was run: as §1
Vibrio parahaemolyticus [19] = experiment: Antimicrobial activity against Vibrio parahaemolyticus ATCC 33844 assessed as growth inhibition rate at 6.32 mg/l after 72 hr by spectrophotometry; conditions: ATCC 33844, 72 h, read-out: GI
Staphylococcus aureus [20] = experiment: Antimicrobial activity against Staphylococcus aureus ATCC 25923 assessed as growth inhibition rate at 6.32 mg/l after 72 hr by spectrophotometry; conditions: ATCC 25923, 72 h, read-out: GI
Salmonella typhimurium [21] = experiment: Antimicrobial activity against Salmonella enterica subsp. enterica serovar Typhimurium ATCC 14028 assessed as growth inhibition rate at 6.32 mg/l after 72 hr by spectrophotometry; conditions: ATCC 14028, 72 h, read-out: GI
Listeria monocytogenes [22] = experiment: Antimicrobial activity against Listeria monocytogenes ATCC 19111 assessed as growth inhibition rate at 6.32 mg/l after 72 hr by spectrophotometry; conditions: ATCC 19111, 72 h, read-out: GI; how it was run: as §2
Bacillus cereus [23] = experiment: Antimicrobial activity against Bacillus cereus ATCC 11778 assessed as growth inhibition rate at 6.32 mg/l after 72 hr by spectrophotometry; conditions: ATCC 11778, 72 h, read-out: GI; how it was run: as §1
Escherichia coli [24] = experiment: Antimicrobial activity against Escherichia coli O157:H7 ATCC 43894 assessed as growth inhibition rate at 6.32 mg/l after 72 hr by spectrophotometry; conditions: O157:H7 ATCC 43894, 72 h, read-out: GI
Listeria monocytogenes [25] = experiment: Antimicrobial activity against Listeria monocytogenes ATCC 19111 assessed as growth inhibition rate at 13.04 mg/l after 72 hr by spectrophotometry; conditions: ATCC 19111, 72 h, read-out: GI; how it was run: as §2
Salmonella typhimurium [26] = experiment: Antimicrobial activity against Salmonella enterica subsp. enterica serovar Typhimurium ATCC 14028 assessed as growth inhibition rate at 13.04 mg/l after 72 hr by spectrophotometry; conditions: ATCC 14028, 72 h, read-out: GI; how it was run: as §3
Escherichia coli [27] = experiment: Antimicrobial activity against Escherichia coli O157:H7 ATCC 43894 assessed as growth inhibition rate at 13.04 mg/l after 72 hr by spectrophotometry; conditions: O157:H7 ATCC 43894, 72 h, read-out: GI
Staphylococcus aureus [28] = experiment: Antimicrobial activity against Staphylococcus aureus ATCC 25923 assessed as growth inhibition rate at 13.04 mg/l after 72 hr by spectrophotometry; conditions: ATCC 25923, 72 h, read-out: GI
Vibrio parahaemolyticus [29] = experiment: Antimicrobial activity against Vibrio parahaemolyticus ATCC 33844 assessed as growth inhibition rate at 13.04 mg/l after 72 hr by spectrophotometry; conditions: ATCC 33844, 72 h, read-out: GI
Bacillus cereus [30] = experiment: Antimicrobial activity against Bacillus cereus ATCC 11778 assessed as growth inhibition rate at 13.04 mg/l after 72 hr by spectrophotometry; conditions: ATCC 11778, 72 h, read-out: GI; how it was run: as §1

## C=CC(O)CC (stereo not given)
Bacillus cereus [1]
  inhibition of growth at 5.8 µg/mL: 9.3%
Escherichia coli [2]
  inhibition of growth at 5.8 µg/mL: 0%
Vibrio parahaemolyticus [3]
  inhibition of growth at 5.8 µg/mL: 1.9%
Staphylococcus aureus [4]
  inhibition of growth at 5.8 µg/mL: 2.4%
Salmonella typhimurium [5]
  inhibition of growth at 5.8 µg/mL: 5%
Listeria monocytogenes [6]
  inhibition of growth at 5.8 µg/mL: 0.4%

## CC1=CC[C@@H]2C[C@H]1C2(C)C [1R-(+)-ALPHA-PINENE]
Salmonella typhimurium [7]
  inhibition of growth at 4.44 µg/mL: 5.2%
Vibrio parahaemolyticus [8]
  inhibition of growth at 4.44 µg/mL: 10.7%
Escherichia coli [9]
  inhibition of growth at 4.44 µg/mL: 0%
Staphylococcus aureus [10]
  inhibition of growth at 4.44 µg/mL: 20.8%
Listeria monocytogenes [11]
  inhibition of growth at 4.44 µg/mL: 0%
Bacillus cereus [12]
  inhibition of growth at 4.44 µg/mL: 0%

## CCC(=O)C(C)=O [2,3-PENTANEDIONE]
Escherichia coli [13]
  inhibition of growth at 1.72 µg/mL: 9.6%
Staphylococcus aureus [14]
  inhibition of growth at 1.72 µg/mL: 47.4%
Salmonella typhimurium [15]
  inhibition of growth at 1.72 µg/mL: 25.5%
Listeria monocytogenes [16]
  inhibition of growth at 1.72 µg/mL: 26.2%
Vibrio parahaemolyticus [17]
  inhibition of growth at 1.72 µg/mL: 39.3%
Bacillus cereus [18]
  inhibition of growth at 1.72 µg/mL: 26.9%

## CCCCCC(=O)CC [3-OCTANONE]
Vibrio parahaemolyticus [19]
  inhibition of growth at 6.32 µg/mL: 0%
Staphylococcus aureus [20]
  inhibition of growth at 6.32 µg/mL: 5.2%
Salmonella typhimurium [21]
  inhibition of growth at 6.32 µg/mL: 5.1%
Listeria monocytogenes [22]
  inhibition of growth at 6.32 µg/mL: 0%
Bacillus cereus [23]
  inhibition of growth at 6.32 µg/mL: 0%
Escherichia coli [24]
  inhibition of growth at 6.32 µg/mL: 3.1%

## C=C1CC[C@@H]2C[C@H]1C2(C)C [(+)-BETA-PINENE]
Listeria monocytogenes [25]
  inhibition of growth at 13.04 µg/mL: 2.8%
Salmonella typhimurium [26]
  inhibition of growth at 13.04 µg/mL: 14.9%
Escherichia coli [27]
  inhibition of growth at 13.04 µg/mL: 3.4%
Staphylococcus aureus [28]
  inhibition of growth at 13.04 µg/mL: 17.6%
Vibrio parahaemolyticus [29]
  inhibition of growth at 13.04 µg/mL: 45.1%
Bacillus cereus [30]
  inhibition of growth at 13.04 µg/mL: 0%
